# ATG4B inh = ATG4B (human) cysteine protease inhibition; Q9Y4P1; ATG4B cleavage of LC3-PLA2, NBD-HPC fluorescence, 1 h; hit rate 0.51% among 340,000; inhibition, % at 8.33 µM; in the data active = inhibition above about 40%
# UCH37 inh = blocks the human deubiquitinase UCH37; Q9Y5K5; purified proteasome/UCH37, Ub-AMC cleavage fluorescence; inhibition, % (concentration not given with the values); hit rate 0.33% among 330,000; AID 588478;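 active = mean inhibition over replicate wells above about 20%, limit read from the data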;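 also: 0% = compound-free wells with enzyme and 100% = wells lacking proteasome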
# Target sequence (Q9Y5K5 whole entry, looked up): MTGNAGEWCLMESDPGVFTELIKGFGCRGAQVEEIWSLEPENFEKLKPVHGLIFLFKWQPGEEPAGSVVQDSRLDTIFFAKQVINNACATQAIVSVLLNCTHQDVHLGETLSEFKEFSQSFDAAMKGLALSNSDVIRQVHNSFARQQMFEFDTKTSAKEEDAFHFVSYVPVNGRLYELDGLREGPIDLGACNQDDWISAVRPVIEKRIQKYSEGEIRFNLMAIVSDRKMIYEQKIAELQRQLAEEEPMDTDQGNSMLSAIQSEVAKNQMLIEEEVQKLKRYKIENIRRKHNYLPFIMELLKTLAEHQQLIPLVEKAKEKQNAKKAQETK
#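 system = Proteasome-associated human UCH37 deubiquitinase | amount = 0.15 nM proteasome as dispensed | medium = pH 7.4 Tris-HCl (50 mM) with ovalbumin, ATP-MgCl2, DTT | incubation = 30 min preincubation with enzyme, 25 min cleavage at room temperature | detection = AMC fluorescence 355/460 nm | read-out basis = percent inhibition | controls = no-proteasome and no-compound wells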
# NALP1 inh = NALP1 inhibition; hit rate 0.61% among 280,000; S. cerevisiae NALP1/ASC/caspase-1 growth, X-gal OD620, 72 h; inhibition, % at 10 µM; AID 2071; in the data active = inhibition mostly above about 24%, no sharp cut-off; inactive = mostly below about 32%
# NALP3 yeast inh = NALP3 inhibition in yeast; Yeast reconstituted NLRP3/ASC/caspase-1, beta-gal luminescence, 24 h; inhibition, % at 10 µM; hit rate 0.39% among 330,000;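 active = inhibition of 50% or more; inactive = inhibition below 50%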;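 also: plate controls were induced DMSO wells for no effect and uninduced yeast grown without galactose for full effect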
# Calb FLC = C. albicans growth modulation with fluconazole. C. albicans CaCi-2 (fluconazole-resistant clinical isolate) + fluconazole, Alamar Blue growth, 48 h. growth inhibition, % (concentration not given with the values). hit rate 0.57% among 300,000;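 active = growth inhibition above about 58% in most replicates, limit read from the data, passing the limit was not always enough; inconclusive = exactly half the replicates above a set limit; inactive = most replicates below a set limit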;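 also: all wells also contain fluconazole at 8 µg/ml as a sub-toxic cotreatment; 0% = median of DMSO wells and 100% = median of geldanamycin control wells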
# ALR inh = blocks human ALR sulfhydryl oxidase activity. inhibition, % (no concentration beside the values). purified ALR, DTT oxidation, H2O2 HRP-luminol luminescence. hit rate 3.8% among 290,000. P55789. AID 485317;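 active = mean replicate inhibition above about 79%, with every replicate also reaching it, limit read from the data; inconclusive = only one of the two criteria met; inactive = mean below limit and not every replicate reaching it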
# Target sequence (P55789 whole entry, looked up): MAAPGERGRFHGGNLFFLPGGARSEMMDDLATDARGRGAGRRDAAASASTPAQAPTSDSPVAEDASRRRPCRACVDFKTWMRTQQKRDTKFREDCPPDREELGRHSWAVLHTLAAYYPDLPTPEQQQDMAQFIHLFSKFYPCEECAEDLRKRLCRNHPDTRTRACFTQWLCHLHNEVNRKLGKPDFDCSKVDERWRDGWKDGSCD
# ATG4B confirm = ATG4B (human) inhibition, single-dose confirmed. shares compounds with ATG4B inh. ATG4B protease fluorescent substrate cleavage assay. AID 504757. inhibition, % at 8.33 µM. hit rate 92% among 320; in the data active = inhibition above about 39%
# PLA2 counter = PLA2 (human) inhibition in ATG4B counter-screen; shares compounds with ATG4B inh; purified PLA2, NBD-C6-HPC fluorescence, 45 min; inhibition, % at 8.33 µM; hit rate 66% among 1,600; in the data active = inhibition above about 50%
# * hit, by the source's call; u = inconclusive; x = no result given. An excerpt weighted towards active compounds, which were near 4.8% of everything screened.
SMILES,ATG4B inh,UCH37 inh,NALP1 inh,NALP3 yeast inh,Calb FLC,ALR inh,PLA2 counter,others
COCCNc1nc(SCc2ccccc2)nc2sc3c(c12)CCC3,46*,3,-4,10,-2,0,60*,
Fc1ccc(Nc2nc(N/N=C/c3ccco3)nc(N3CCCCC3)n2)cc1,64*,x,15,23,53,7,78*,
O=C1NC(=S)S/C1=C\c1cc(Cl)cc(Cl)c1O,62*,13,x,x,x,x,36,ATG4B confirm=40*
Cc1nnc(SCC(=O)Nc2nc3ccccc3s2)n(N)c1=O,-1,1,26,13,11,45,x,
O=C(O)CC/C(=C\c1cccc(NC(=O)c2ccccc2Cl)c1)c1nc2ccccc2s1,43*,-17,4,14,2,5,62*,
COc1cccc(/C=N/NC(=O)c2[nH]c(C)c(C(=O)N/N=C/c3cccc(OC)c3O)c2C)c1O,62*,x,12,7,-3,-8,24,ATG4B confirm=33
CCN(CCC#N)c1ccc(C=NNc2nc(C)cc(=O)[nH]2)c(C)c1,x,-20,x,x,x,x,x,
CC(Cn1ncc(N2CCOCC2)c(Cl)c1=O)=NO,x,3,x,x,x,x,x,
CCN1CCSc2ccc(C(=O)NCc3ccccc3C)cc21,44*,-182,15,27,8,90*,59*,
Cc1occc1C(=O)N1CCCC(Nc2ccc(F)c(F)c2)C1 (configuration not stated),2,3,-7,17,22,50,x,
COc1ccccc1OCC(=O)Nc1cc(S(=O)(=O)N2CCCCC2)ccc1N1CCCCC1,42*,x,40,15,6,-7,1,
CC(C)c1ccc(NC2CCCN(C(=O)c3cc(C(C)C)nc(N)n3)C2)cc1 (configuration not stated),75*,4,9,8,19,97*,77*,
CC(CNC(=S)Nc1cc(F)cc(F)c1)CSc1ccc(Cl)cc1 (configuration not stated),46*,2,24,24,2,-6,69*,
COc1cc(-c2nc3ccccn3c2N=Cc2cc(OC)c(O)cc2Cl)ccc1O,x,-10,x,x,x,x,x,
Cc1ccccc1-c1n[nH]c(=S)n1N=C/C=C/c1ccco1,x,10,x,x,x,x,x,
CCN(CC)Cc1c(C(=O)NN=Cc2ccc(C)o2)nnn1-c1nonc1N,x,10,x,x,x,x,x,
C=C(C)Cn1c(SCC(=O)NN=Cc2cccc(O)c2)nc2ccccc2c1=O,x,2,x,x,x,x,x,
Cn1c(C(=O)N2CCc3ccccc3C2)cc2oc3ccccc3c21,59*,-2,1,22,0,-4,64*,
Cc1sc2nc(C(C)C)nc(SCC(=O)N3c4ccccc4CC3C)c2c1C (configuration not stated),75*,2,18,-3,0,-4,77*,
CC(=NOCC(=O)OCC(=O)NC(=O)c1ccc(OC(F)F)cc1)c1ccc2c(c1)OCO2,x,-3,x,x,x,x,x,
CCOC(=O)CN1C(=O)S/C(=C/c2ccc(N3CCCCC3)o2)C1=O,-2,2,-10,17,-6,17,x,
C#CCOCCOCCOCCNc1nc(N2CCN(C(=O)CCCCCCCCCCNC(=O)[C@H](CCCCN)n3cc(CCO)nn3)CC2)nc(N2CCN(C(=O)CCCCCCCCCCNC(=O)[C@H](CCCCN)n3cc(C[C@@H](C)CC)nn3)CC2)n1,75*,5,x,9,x,-46,46,ATG4B confirm=24
COc1cc(C=NNC(=O)c2[nH]nc3c2CCc2ccccc2-3)ccc1O,x,-2,x,x,x,x,x,
CCn1c(C)csc1=NC(=O)c1ccccc1O,3,-11,0,39,12,1,x,
O=C(O)c1cc([N+](=O)[O-])ccc1NCc1ccccc1Cl,48*,4,13,10,36,x,45,ATG4B confirm=64*
SMILES,ATG4B inh,UCH37 inh,NALP1 inh,NALP3 yeast inh,Calb FLC,ALR inh,PLA2 counter,others
CCn1c(C(=O)N2CCc3ccccc3C2)cc2oc3ccccc3c21,43*,1,46,7,13,-18,72*,
Cc1cccc(C)c1NC(=O)CCCSc1nc2ccccc2s1,47*,2,23,18,-1,x,31,
Cc1cc(C(=O)N2CCN(c3ncccc3C#N)CC2)no1,-2,-99,6,20,-4,-13,x,
Cc1nn(-c2ccccc2)c(N)c1N=Nc1ccc(Cl)cc1,81*,2,37,20,98*,-3,89*,
Cc1sc2nc(C3CCCCC3)nc(SCC(=O)N3CC(=O)Nc4ccccc43)c2c1C,94*,3,1,16,6,-16,35,ATG4B confirm=26*
Cc1ccc(S(=O)(=O)/N=C2/NC(=O)/C(=C\c3cc(Br)cc(Br)c3O)S2)cc1,73*,20,11,11,123*,99*,60*,
COc1cc(OC)cc(-c2nc3ccccc3c(=O)n2OC(=O)c2ccc(C)c(C)c2)c1,56*,6,29,34,19,2,23,ATG4B confirm=51*
CCOC(=O)c1[nH]c2ccc(OC)cc2c1NS(=O)(=O)c1ccc(Cl)s1,-4,3,10,7,-8,66,x,
O=C(O)c1cccc(NC(=S)NN=Cc2ccccc2OCc2ccc(Br)cc2)c1,x,12,x,x,x,x,x,
O=S(=O)(Nc1ncccn1)c1ccc(NC(=S)Nc2ccccc2)cc1,-1,1,12,11,28,3,x,
NC(Cc1ccc([N+](=O)[O-])cc1)=NOC(=O)COc1ccccc1Cl,x,0,x,x,x,x,x,
COc1cc(C=NNC(=O)C(NC(=O)c2ccccc2)c2n[nH]c(=O)c3ccccc23)ccc1OCC(N)=O (configuration not stated),x,1,x,x,x,x,x,
Nn1cnnc1NN=Cc1cc([N+](=O)[O-])c(Cl)cc1Cl,x,2,x,x,x,x,x,
COc1ccc(CNC(=O)C2CC(=O)N(C3CCCCC3)C2)cc1 (configuration not stated),-2,5,-85,6,-14,-7,x,
CC(CO)Nc1nc(SCc2ccccc2)nc2sc3c(c12)CCC3 (configuration not stated),83*,3,1,22,-6,-8,91*,
CC(=O)c1ccccc1NC(=O)COc1ccc(N(C)S(=O)(=O)c2ccc(C)c(C)c2)cc1,85*,1,x,3,x,0,28,
Cc1ccc(S(=O)(=O)N(Cc2ccccc2)Cc2ccco2)cc1,44*,1,32,-1,0,1,56*,
CCCn1c(NCc2ccc(N(C)C)cc2)nc2ccccc21,4,5,-17,23,13,x,x,
Cc1ccccc1/C=N/Nc1ccnc2cc(Cl)ccc12,48*,x,51*,x,7,10,39,ATG4B confirm=65*
CCc1nc(N2CCN(C(=O)c3ccccc3)CC2)c2c3c(sc2n1)CCCC3,75*,0,11,13,4,0,82*,
O=C1Nc2ccccc2/C1=C\C(=O)c1ccccc1,-6,3,20,28,8,5,x,
